Bioassay records: PubChem BioAssay, several laboratories
The list is not random: actives were taken first. Their share in the collection is about 2.5%.
NPY-Y2 PAM-ag: NPY-Y2 potentiators or agonists, primary screen, cell-based; Neuropeptide Y receptor type 2 (Homo sapiens), P49146; cells expressing NPY-Y2, potentiator/agonist read-out; activation, % at 3.6 µM; 220,000 tested, 0.45% active; in the data active means activation above about 27%;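 further: cells stimulated with NPY near EC25 plus isoproterenol at EC100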
NPY Y1 blocker: NPY-Y1 receptor antagonists, primary screen, cell-based. Neuropeptide Y receptor type 1 (Homo sapiens), P25929. HEK293-CNG Y1 cells, membrane potential fluorescence; NPY at EC95, then isoproterenol. inhibition, % at 3.6 µM. 200,000 tested, 1% active. AID 1040, 2008;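 active means inhibition above the campaign mean inhibition of all tested compounds plus 3 SD, cut at about 20% in these data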
Target sequence (P25929 whole entry, looked up): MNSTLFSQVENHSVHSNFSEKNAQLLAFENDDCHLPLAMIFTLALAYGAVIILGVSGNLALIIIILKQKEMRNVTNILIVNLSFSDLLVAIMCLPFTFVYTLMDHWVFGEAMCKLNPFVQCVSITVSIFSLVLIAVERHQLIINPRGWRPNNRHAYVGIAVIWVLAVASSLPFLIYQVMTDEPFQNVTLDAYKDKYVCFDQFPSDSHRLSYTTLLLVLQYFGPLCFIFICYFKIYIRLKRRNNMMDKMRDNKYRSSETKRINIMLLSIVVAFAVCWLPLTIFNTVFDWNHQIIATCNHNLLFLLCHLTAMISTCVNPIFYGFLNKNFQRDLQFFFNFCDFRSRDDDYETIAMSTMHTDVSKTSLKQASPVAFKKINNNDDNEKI
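Assay system: HEK293 cells with Y1 receptor plus CNG channel | Probe or stimulus: NPY (25 nM), isoproterenol (1 µM), Ro 20-1724 (25 µM) | Timing: Compound incubation 1 h at room temperature, readout 45 min post-stimulation | Measured by: Membrane-potential fluorescent dye readout | Benchmarks: High control isoproterenol alone, low control NPY with isoproterenol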
NPY-Y2 antag: NPY-Y2 receptor antagonists, primary screen, cell-based; NPY-Y2 expressing cells, antagonist mode; inhibition, % at 2.7 µM; 140,000 tested, 0.99% active; in the data active means inhibition above about 17%
Insulin prom up: insulin promoter activators in MIN6 cells, imaging, high-content screening, mouse beta cells; MIN6 insulin promoter-GFP reporter; active compounds read high; z-score at 5 µM; 190,000 tested, 0.3% active; AID 1625, 2009;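 active means z-score above 3 at 5 µM with at least 500 cells counted in the well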
Insulin prom inh: inhibitors of insulin promoter-driven GFP, primary screen, imaging, TRM-6 cells, eGFP reporter, cell count. reporter expression induced with tamoxifen. inhibition, % at 2 µM. 130,000 tested, 0.9% active;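 active means inhibition above the mean plus 3 SD, with well images judged a real hit on visual review, cut at about 60% in these data, passing the limit was not always enough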
NPY1 pot ag: NPY-Y1 receptor potentiators or agonists, primary screen, cell-based. activation, % at 3.6 µM. AID 1304, 2008. NPY-Y1 expressing cells, potentiator/agonist activation. 220,000 tested, 0.37% active. Neuropeptide Y receptor type 1 (Homo sapiens), P25929; in the data active means activation above about 33%, passing the limit was not always enough;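 further: cells stimulated with NPY at EC10 then isoproterenol at EC100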
Each line names hits and unclear results; the compound was inactive in the other large screens.

Cc1ccc(Nc2nc(N)nc(CSc3ncccn3)n2)cc1	none
c1csc(-c2nc3c4ccccc4c4ccccc4c3[nH]2)c1	none (no result: Insulin prom up)
COc1ccc(OC)c(CNC(=O)Cc2c(C(=O)O)[nH]c3ccc(Cl)cc23)c1	Insulin prom inh 77.8 (no result: NPY-Y2 antag)
O=[N+]([O-])c1ccc(-c2csc(NN=C3CCCC3)n2)cc1	none (no result: NPY-Y2 antag)
COc1cc(S(=O)(=O)N2CCOCC2)ccc1NC(=O)COC(=O)C12CC3CC(CC(C3)C1)C2	Insulin prom up 3.9
O=Cc1sc([O-])nc1-[n+]1ccc2ccccc2c1	none (no result: NPY Y1 blocker, NPY-Y2 antag, Insulin prom inh)
COc1ccc(CN2CCNC(=O)C2CC(=O)NCCCn2cccn2)c(OC)c1 (configuration not stated)	none (no result: NPY-Y2 antag, Insulin prom inh)
C=CCN=c1scc(-c2ccc(F)cc2)n1/N=C/c1ccccn1	NPY-Y2 PAM-ag 33.1, NPY1 pot ag 59.8 (no result: Insulin prom inh)
Fc1ccc(C(c2nnnn2CCc2ccccc2)N2CCCc3ccccc32)cc1 (configuration not stated)	NPY Y1 blocker 27.4, NPY-Y2 antag 37.5 (no result: Insulin prom inh)
CS(=O)(=O)N(CC(=O)N1CCCCCC1)c1ccccc1	none
CC1(c2nnc(-c3ccncc3)o2)CC(c2ccc([N+](=O)[O-])cc2)=NO1 (configuration not stated)	none (no result: NPY-Y2 PAM-ag, NPY Y1 blocker, NPY-Y2 antag, Insulin prom inh, NPY1 pot ag)
Cc1cc(C)cc(OCc2nc3ncc(Br)cc3[nH]2)c1	none (no result: Insulin prom up)
Cc1ccc(C(C)C)c(OCC(O)CN2CCOCC2)c1 (configuration not stated)	NPY-Y2 PAM-ag 76.0, NPY1 pot ag 89.0
CC(C)(C)n1nnnc1C(c1ccc(Cl)cc1)N(Cc1cccnc1)Cc1ccco1 (configuration not stated)	NPY Y1 blocker 25, NPY-Y2 antag 28 (no result: Insulin prom up)
CCC(C)(C)C(=O)Nc1ccc(OC)cc1[N+](=O)[O-]	Insulin prom inh 100
O=C(O)c1cc(-c2ccncc2)nc2ccc(F)cc12	Insulin prom up 3
CC1=CC(C)(C)N2C(=O)C3(SCC(=O)N3c3ccc(F)cc3)c3cc(C)cc1c32 (configuration not stated)	none
COc1ccc(Cn2c(SCc3ccc(C)cc3)nc3cc(OC)c(OC)cc3c2=N)cc1Cl	NPY Y1 blocker 34.3, NPY-Y2 antag 24.5
COc1ccc(CCNC(=O)c2cc(-c3ccccc3OC)on2)cc1OC	none (no result: Insulin prom inh)
CCCNC(=O)c1onc(CSc2cccc(OC)c2)c1C(=O)NCCC	none (no result: NPY-Y2 PAM-ag, NPY Y1 blocker, NPY-Y2 antag, Insulin prom inh, NPY1 pot ag)
O=C(Nc1ccccc1Cl)c1cccc(COc2cc(Cl)ccc2Cl)c1	none
CC(C)(C)OC(=O)COc1cc(O)c2c(=O)cc(-c3ccccc3)oc2c1	none (no result: Insulin prom inh)
CCOc1nc(NC(=O)NS(=O)(=O)c2ccccc2F)nc(-c2ccccc2)n1	Insulin prom inh 90.9 (no result: NPY-Y2 antag)
COc1ccc(C(C)=O)cc1CSc1nc2cc(Cl)ccc2o1	Insulin prom inh 74
Cc1cc(C)n(-c2nnc(C)n2/N=C/c2cc(Br)ccc2OCc2ccccc2)n1	NPY-Y2 antag 32
Cc1cc(-c2onc(C)c2C(=O)Nc2ccc(C(F)(F)F)cc2)no1	none (no result: NPY Y1 blocker, NPY-Y2 antag, Insulin prom inh)
CSc1ccc(NC(=O)N2CC=C(n3c(=O)[nH]c4ccccc43)CC2)cc1	Insulin prom inh 64.3
COc1ccc(NC(=O)CC(NCc2ccccn2)C(=O)O)cc1 (configuration not stated)	none (no result: NPY-Y2 antag, Insulin prom inh)
Cc1ccc(C2=NNC3(CCOC(C)(C)C3)S2)cc1 (configuration not stated)	none (no result: NPY-Y2 antag, Insulin prom inh)
COc1ccc(C2C(C(=O)c3ccco3)=C(O)C(=O)N2c2nnc(C)s2)cc1 (configuration not stated)	none (no result: NPY-Y2 antag, Insulin prom inh)
CS(=O)(=O)N1CCN(c2ncccn2)CC1	Insulin prom inh 83 (no result: Insulin prom up)
